An excerpt weighted towards active compounds, which were near 5.8% of everything screened.
KCC2 mod – KCC2 (human) Cl- transport modulation | KCC2 cells, thallium flux FluoZin-2 fluorescence | B-score of Tl+ flux slope (higher = more flux/activation; lower = inhibition) at 10 µM | 190,000 tested, 2.2% active | AID 1456;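 active = thallium flux slope and its plate-corrected score both differing from the plate sample mean at a set confidence after two filtering rounds, in either direction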;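 note: slope of fluorescence scaled to starting intensity during 10 to 20 s after thallium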
p47phox inh – blocks human p47phox regulatory protein of NADPH oxidases. P14598. p47phox/p22phox peptide binding, fluorescence polarization, 2 h. inhibition, % at 24.7 µM. 220,000 tested, 0.53% active;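 active = inhibition above about 30%, limit read from the data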;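 note: 0% = p47phox with labelled peptide and 100% = labelled peptide alone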
Target sequence (P14598 whole entry, looked up): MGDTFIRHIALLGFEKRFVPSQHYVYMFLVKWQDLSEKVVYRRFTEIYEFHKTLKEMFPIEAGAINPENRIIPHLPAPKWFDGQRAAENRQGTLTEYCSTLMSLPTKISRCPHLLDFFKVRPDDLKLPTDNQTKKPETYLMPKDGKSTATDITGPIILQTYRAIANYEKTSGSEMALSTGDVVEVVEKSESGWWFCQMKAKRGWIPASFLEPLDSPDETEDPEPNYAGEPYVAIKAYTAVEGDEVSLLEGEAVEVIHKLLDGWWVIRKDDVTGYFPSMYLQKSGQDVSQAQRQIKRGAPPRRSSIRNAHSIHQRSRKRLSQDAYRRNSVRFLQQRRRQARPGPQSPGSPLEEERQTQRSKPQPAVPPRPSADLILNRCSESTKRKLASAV
14-3-3 Bad PPI – disrupts binding of bovine 14-3-3 zeta to phospho-Bad peptide | TR-FRET 14-3-3zeta/Dy647-pBad peptide displacement, 1 h | inhibition, % at 21.7 µM | 220,000 tested, 0.71% active | AID 781;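 active = inhibition above about 70%, limit read from the data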;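 note: 0% = full 14-3-3 plus peptide FRET controls and 100% = background without 14-3-3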
Target sequence (P63103 whole entry, looked up): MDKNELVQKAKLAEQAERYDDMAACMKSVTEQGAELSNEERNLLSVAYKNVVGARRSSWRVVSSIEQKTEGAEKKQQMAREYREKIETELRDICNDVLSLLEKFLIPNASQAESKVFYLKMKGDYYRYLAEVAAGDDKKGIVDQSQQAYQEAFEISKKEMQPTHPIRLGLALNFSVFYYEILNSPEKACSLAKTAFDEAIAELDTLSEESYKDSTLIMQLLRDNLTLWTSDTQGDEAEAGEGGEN
RBBP9 inh – inhibitors of human serine hydrolase RBBP9; inhibition, % at 7.94 µM; recombinant RBBP9, FP-Rh probe fluorescence polarization; O75884; AID 1515; 220,000 tested, 0.2% active;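 active = inhibition above the campaign mean of all tested compounds plus 3 SD, cut at about 14% in these data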;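 note: plate controls were DMSO wells with RBBP9 for no effect and wells lacking RBBP9 protein for full effect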
Target sequence (O75884 whole entry, looked up): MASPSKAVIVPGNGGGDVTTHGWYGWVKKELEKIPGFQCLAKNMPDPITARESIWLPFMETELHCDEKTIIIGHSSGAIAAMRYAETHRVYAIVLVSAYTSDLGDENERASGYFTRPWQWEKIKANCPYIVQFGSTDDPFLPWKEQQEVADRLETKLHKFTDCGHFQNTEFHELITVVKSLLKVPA
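Controls: DMSO-treated enzyme wells and wells lacking RBBP9 | Material: RBBP9 protein | Technique: Fluorescence polarization | Replication: Single well per compound, no replicates | Buffer or medium: Tris-NaCl-Pluronic buffer, pH 8.0 | Timing: 30 min compound preincubation, 45 min probe labeling, 25 °C | Read-out basis: Percent inhibition from mP, scaled between DMSO and no-protein wells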
WT yeast gro inh – growth inhibition of WT yeast, mitochondrial fusion screen; mitochondrial fusion phenotypic screen, WT strain; inhibition, % at 10 µM; 190,000 tested, 2.1% active; in the data active = inhibition above about 58%; tested in S. cerevisiae
ROMK primary – modulators of human ROMK potassium channel | P48048 | Tet-inducible ROMK, thallium flux fluorescence; actives lie on both sides | B-score at 10 µM | 130,000 tested, 2% active | AID 1918;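 active = signal ratio slope over the read window, or its plate-corrected B-score, at least 3 SD from the plate mean, either direction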;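 note: B-score of the F/F0 ratio slope over 7 to 12 s after thallium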
KCC2 sec1 – KCC2 (human) modulation, secondary assay | shares compounds with KCC2 mod | normalised thallium flux (F/F0 slope) at 10 µM | 3,700 tested, 15% active | HEK293-KCC2, thallium flux, FluoZin2 fluorescence; hits give high values;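 active = thallium flux slope above the same plate's solvent-only control mean plus 3 SD; inconclusive = the two replicate wells disagree; inactive = no significant difference from solvent-only control wells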
KCC2 bumet counter – thallium flux persisting under bumetanide in KCC2 cells, counter-screen secondary assay. shares compounds with KCC2 mod. HEK293-KCC2 + bumetanide/ouabain, thallium flux FluoZin2; hits give high values. normalized thallium flux at 10 µM. 3,700 tested, 49% active;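 active = thallium entry rate above the same plate's blocked-transporter control wells by more than 3 SD; inconclusive = the two repeat wells disagree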;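 note: raw slope of fluorescence over initial fluorescence between 10 and 20 s after thallium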
KCC2 secondary2 – confirmation of human KCC2 transport modulators; shares compounds with KCC2 mod; HEK293-KCC2, thallium flux FluoZin2 fluorescence; actives lie on both sides; F/F0 rise rate, 10–20 s post-thallium; normalized thallium flux at 10 µM; 3,700 tested, 23% active;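 active = thallium flux slope more than 3 SD above or below the plate's solvent-only control mean, mostly below; inconclusive = the two repeat wells disagreed; inactive = no significant shift from solvent-only controls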;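 note: raw slope with 0.1% DMSO as baseline and bumetanide as block control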
HEK293 Tl flux – counter-screen for KCC2 modulators: effect in parental HEK293 cells; 3,700 tested, 46% active; thallium flux rate (normalised fluorescence) at 10 µM; thallium flux FluoZin2, ouabain; baseline-ratio fluorescence slope, 10–20 s after thallium; shares compounds with KCC2 mod; AID 1716;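 active = thallium flux rate significantly above the same plate's solvent-only control wells, beyond their mean plus 3 SD; inconclusive = the two replicate wells gave conflicting results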
KCC2 retest ouab – confirmation of human KCC2 modulators with ouabain. shares compounds with KCC2 mod. HEK293-KCC2, thallium flux FluoZin2 fluorescence; bidirectional: low = inhibitor, high = activator. raw Tl+ flux slope (below DMSO = inhibition, above = activation) at 10 µM. 3,700 tested, 48% active. AID 1717;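 active = thallium flux slope beyond 3 SD from same-plate DMSO control mean in most replicates, usually higher, sometimes lower; inconclusive = repeat tests gave conflicting results; inactive = no significant difference from controls in most replicates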;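 note: slope of initial-normalized fluorescence between seconds 10 and 20 after thallium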
HEK counter2 – counter-screen for KCC2 modulators: effect in parental HEK293 cells; shares compounds with KCC2 mod; thallium flux FluoZin-2 fluorescence slope; thallium flux slope at 10 µM; 3,700 tested, 33% active;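 active = thallium flux slope above the same plate's solvent-control mean plus 3 SD in both duplicate wells; inconclusive = duplicate wells that disagreed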;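 note: run without ouabain in cells lacking the KCC2 cotransporter; slope of fluorescence scaled to its starting value between 10 and 20 s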
Numbers without * were called inactive; ? = inconclusive; / = not tested or not shown.

SMILES	KCC2 mod	p47phox inh	14-3-3 Bad PPI	RBBP9 inh	WT yeast gro inh	ROMK primary	KCC2 sec1	KCC2 bumet counter	KCC2 secondary2	HEK293 Tl flux	KCC2 retest ouab	HEK counter2
O=C(Nc1nc(-c2ccccc2)cs1)c1ccccc1NS(=O)(=O)c1ccc(F)cc1	-6.49*	-54.5	12.8	-4.5	77.9*	-1.14	0.00583	?	0.0173*	?	0.00963*	0.00969
O=C(NCc1cccs1)C1CCN(c2nc3ccccc3o2)CC1	/	5.6	-6.7	8.4	6.6	-0.822	0.00762	0.00629	0.0333	0.0043	0.016*	0.0115
CCOc1ccc(C2C(C#N)=C(N)SC(N)=C2C#N)cc1OCC	/	-25.5	3.5	/	18.8	/	/	/	/	/	/	/
COc1ccc(NC(=O)CSc2nnc(CNC(=O)c3ccco3)o2)c(OC)c1	/	0.9	-14.2	-8.0	1.0	0.684	0.0168	0.00516	0.0275	0.00712	0.0162	0.0102
C1CCN(CCCNC2C3CC4CC(C3)CC2C4)C1 (stereo not drawn)	0.384	3.9	-4.3	-10.2	-13.3	/	/	/	/	/	/	/
S=c1[nH]nc(-c2cccc(Cl)c2)n1/N=C/c1ccco1	13.8*	-10.2	4.2	-10.5	/	/	?	0.0207*	0.0381	0.0179*	0.0315*	0.0115
N#C/C(=C\C=C\c1ccccc1[N+](=O)[O-])C(=O)NC1CCCCC1	0.863	-1.0	-4.8	2.9	6.3	-0.787	/	/	/	/	/	/
FC(F)(F)c1ccc(Cl)c(-n2c(-c3cc(C4CC4)[nH]n3)n[nH]c2=S)c1	4.07*	-6.0	-1.7	-1.9	/	/	0.0113	0.0157*	0.0354	?	?	0.0122
O=C(NC(=S)Nc1ccc2c(c1)OCCO2)c1cccc2ccccc12	11.4*	-8.9	-12.0	-6.0	29.5	1.97	?	0.0862*	0.0353	0.0345*	0.0566*	0.0157*
CCN(CC)c1ccc2cc(-c3nc4ccccc4n3C)c(=O)oc2c1	/	-24.3	-7.5	-10.4	13.5	-2.45	0.00443*	0.00034*	0.022*	0.00367*	0.00811*	?
COc1ccc(NC(=S)N/N=C/c2cccn2Cc2ccccc2F)cc1	0.99	-9.6	-17.4	-7.8	1.9	0.207	/	/	/	/	/	/
O=C(/C=C/c1ccco1)N1CCC(Cc2ccccc2)CC1	-4.94*	1.6	10.8	-8.9	16.7	0.142	0.00698	0.00498	0.0209*	0.00737	0.0145*	0.00992
CCC(C)(C)C1CCC(=NNC(=S)Nc2cccnc2)CC1 (stereo not drawn)	24.1*	-7.2	-28.8	-7.1	-4.8	-0.21	0.0105	0.0389*	0.0343	0.0219*	0.0423*	0.0126*
CCOC1OC(=O)C(Cl)=C1Nc1cc(C)ccc1C (stereo not drawn)	-2.53	0.1	-4.2	-4.9	-3.1	-0.32	/	/	/	/	/	/
COc1ccccc1/C=C/C=N/n1c(-c2ccc(F)cc2)n[nH]c1=S	5.32*	-1.5	3.1	-10.0	/	-0.132	0.0105	0.0149*	0.0342	0.0111*	0.0226	0.0107
Cc1[nH]n(-c2ccccc2)c(=O)c1CCOC(=O)c1cccc(C(F)(F)F)c1	/	-0.5	-5.5	-4.4	0.2	/	/	/	/	/	/	/
CC1(C)CC(=O)C2=C(C1)NC(=S)C(C#N)C21CCCCC1 (stereo not drawn)	-0.566	2.3	-2.8	-3.0	/	0.414	/	/	/	/	/	/
O=C(NC(=S)Nc1ccc(Cl)cc1)c1ccccc1	76.3*	-6.2	-7.5	-7.0	/	/	0.016*	0.0524*	0.0371	?	0.0462*	0.0229*
Cc1ccc(C)c(S(=O)(=O)N2CCC(c3nc4c(nnn4Cc4ccc(F)cc4)c(=O)[nH]3)CC2)c1	-4.24*	-9.1	2.7	-16.1	-5.3	/	0.00887	0.00547	0.0285	0.00687	0.0163*	0.0103
CC(=O)SCC(=O)N=c1sc2cc(F)ccc2n1C	/	-4.7	-6.9	-2.8	-3.0	-0.154	0.00694	0.00592*	0.0299	?	0.0194	0.0115
CCN(CC)C(=S)NC(=O)c1ccc(F)cc1	34.4*	-6.6	-4.7	-5.7	10.1	0.707	0.00804	0.0517*	0.0493*	0.033*	0.0469*	0.042*
Nc1ccccc1S(=O)(=O)C(F)F	0.507	-12.5	2.6	-4.2	/	-0.632	/	/	/	/	/	/
CC(C)c1ccc(NC(=O)c2snc3ccc(Cl)cc23)cc1	0.16	-6.7	7.8	-10.2	23.3	0.639	/	/	/	/	/	/
Cc1ccc(C(=O)c2c(C)oc3c2C(=O)C(=O)c2ccccc2-3)cc1	-0.723	-0.4	-16.4	-11.9	57.2	/	/	/	/	/	/	/
CCOc1ccccc1NS(=O)(=O)c1cccc2nsnc12	2.86	-12.0	8.5	-7.8	1.2	-0.405	/	/	/	/	/	/
SMILES	KCC2 mod	p47phox inh	14-3-3 Bad PPI	RBBP9 inh	WT yeast gro inh	ROMK primary	KCC2 sec1	KCC2 bumet counter	KCC2 secondary2	HEK293 Tl flux	KCC2 retest ouab	HEK counter2
CNC1(c2nnnn2-c2ccccc2C)CCOC(C)(C)C1 (stereo not drawn)	-1.13	-5.7	-1.7	-1.9	/	-0.00559	/	/	/	/	/	/
O=C(NCc1ccccc1)C(=O)Nc1nc(-c2ccccc2)cs1	27.4*	-6.8	-3.4	-12.8	/	/	0.0208*	0.0371*	0.0341	0.0532*	0.0392*	0.0161*
CC(C)Cn1c(-c2nn(C)cc2Cl)n[nH]c1=S	-0.0472	-0.6	-8.4	-13.3	4.9	/	/	/	/	/	/	/
O=C(Cn1nc(-c2ccccc2F)ccc1=O)NCc1ccc2c(c1)OCO2	-3.88*	-9.5	-1.4	-9.8	7.0	/	?	0.00513	?	0.0077	0.0136	0.0104
COc1cc(OC)c(/C=N/NC(=O)c2ccc(Cn3nc([N+](=O)[O-])cc3C)cc2)c(OC)c1	-1.22	-2.8	-2.3	-7.2	/	/	/	/	/	/	/	/
COc1ccc(NC(=O)Cn2c(=O)n(-c3ccc(CC(=O)NCc4ccco4)cc3)c(=O)c3ccccc32)cc1	0.895	-4.6	-4.8	0.8	-3.9	-0.0323	/	/	/	/	/	/
O=c1[nH]c(=S)[nH]cc1Oc1ccc(Cl)cc1Cl	-0.629	-11.4	-7.6	3.4	/	/	/	/	/	/	/	/
COc1ccc(-c2cc(C(=O)Nc3cc(C)on3)no2)cc1OC	0.444	-2.5	-7.9	-1.2	-1.1	-0.752	/	/	/	/	/	/
COCCn1nnnc1C(CC(C)C)N1CCN(C(=O)c2ccco2)CC1 (stereo not drawn)	7.5*	-7.0	6.3	-0.9	2.8	/	0.00643	0.00459	0.0319	0.00851	0.0193	0.0099

Assay outcomes from PubChem.
